Experimental data published in article PMC8033778 (ACS Pharmacology & Translational Science, 2021).

Test: In vivo stability of 18F-labeled Tz-derivatives
Conditions: naïve mice, plasma 30 min p.i., radio-TLC, n = 4
In short: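 Naïve mice received the 18F-labeled tetrazine. Blood was collected after 30 min and plasma analysed by radio-TLC. Stability is expressed as the fraction (%) of radioactivity corresponding to intact compound (n = 4).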

in vivo stability (% intact [18F]Tz after 30 min): 26%
Compound: Cc1nnc(-c2ccc(OCc3cn(CC[18F])nn3)cc2)nn1 [[^18F]5, 3-(4-((1-(2-[18F]Fluoroethyl)-1H-1,2,3-triazol-4-yl)methoxy)phenyl)-6-methyl-1,2,4,5-tetrazine]
